# Assay results pooled from the literature.
# Sample: plasma
# Route: oral
SMILES,system,conditions,AUC(0-inf) [ng·h/mL]
CC(C)(O)c1ccccc1-c1ccc2[nH]c(/C=C/c3ccc(C(F)(F)F)cc3)nc2c1,male human,"50 mg, single dose, fasted, healthy volunteers",7820
CC(C)[C@](O)(c1ccc2cc(OC(F)F)c(OC(F)F)cc2c1)c1c[nH]nn1,female human,"750 mg, single dose",84600
O=C(Nc1c(Cl)cncc1Cl)c1ccc(OC(F)F)c(OCC2CC2)c1,human,"0.25 mg, single dose, fasted",33.8
COc1ccc([C@@H]2CN(C(=O)[C@@H](O)CO)C[C@@]2(C)[C@@H](C)O)cc1OC1CN(c2ccc(C)cn2)C1,human,"10 mg, single dose, healthy volunteers",3160
CC(C)n1cc(C#N)c2cc(-n3cc(C(=O)O)cn3)ccc21,human,"10 mg, single dose, fasted, healthy volunteers",1770
CC(C)(Sc1ccncc1-c1ccc(C#N)c2ccccc12)C(=O)O,male human,"40 mg, single dose, fasted, healthy volunteers",1270
CCc1nc2c(C)cc(N3CCN(CC(=O)N4CC(O)C4)CC3)cn2c1N(C)c1nc(-c2ccc(F)cc2)c(C#N)s1,human,"600 mg, single dose, fasted, healthy volunteers",36600
Cn1cc(-c2ccc(S(=O)(=O)[C@@H]3C[C@@H](C(=O)NC4(C#N)CC4)N(C(=O)C4(C(F)(F)F)CC4)C3)c(C(F)(F)F)c2)cn1,human,"3 mg, single dose, fasted, healthy volunteers",229
C[C@@]1(c2cc(NC(=O)c3ccc(C#N)cn3)ccc2F)C=CSC(N)=N1,human,"3 mg, single dose",259
CO[C@H]1CC[C@H](N2C(=O)CNc3ncc(-c4ccc(C(C)(C)O)nc4)nc32)CC1,human,"7.5 mg, patients",353
CCCOc1ccc([C@H]2CNC(=O)N2c2ccc3[nH]cnc3c2)cc1,human,"200 mg, single dose, fasted, healthy volunteers",2330
